Values after ≈ are worked out from the molar mass of the structure shown.
Experiments:
Mus musculus [1] = test: In vivo inhibition of Pim1/2-mediated BAD protein phosphorylation at Ser-112 in human KMS-12-BM cells xenografted in SCID-beige mouse assessed as pBAD level at 100 mg/kg, po administered as single dose measured after 6 hrs by meso scale discovery assay; assay type: functional; parameters: scale not given: the % may be the effect or the level left
Method in brief: (§1)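 KMS-12-BM xenograft mice given a single oral dose of 25, 50 or 100 mg/kg. Tumor Ser-112 pBAD measured at time points through 16 h postdose. EC50 obtained by fitting all individual total plasma concentration–pBAD response data. Unbound value derived from mouse plasma fraction unbound.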

[2] = Volume of distribution at steady state in Sprague-Dawley rat at 2 mg/kg, iv; assay type: ADME, organism-based; conditions: in vivo, read-out: Vdss
Method in brief: (§2)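 Pharmacokinetics in male Sprague–Dawley rats. Clearance also expressed as a percentage of liver blood flow. Oral bioavailability determined.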

[3] = Fraction unbound in SCID-beige mouse plasma at 5 uM by LC/MS analysis; assay type: ADME, cell-free
Mus musculus [4] = test: Toxicity in human KMS-12-BM cells xenografted SCID-beige mouse assessed as effect on body weight at 10 to 100 mg/kg, po qd; assay type: organism-based; conditions: in vivo
Method in brief: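 Tolerability followed in KMS-12-BM xenograft mice given oral doses once daily at 10, 25, 50 or 100 mg/kg over a 16-day efficacy study. Body weight monitored throughout.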

[5] = biological target: Dual specificity protein kinase CLK2 (Homo sapiens) (UniProt P49760); test: Inhibition of human CLK2 assessed as remaining enzyme activity at 1 uM by KINOMEscan assay
Method in brief: (§3)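 scanMAX KINOMEscan panel of 392 nonmutant kinases, compound tested at 1 μM. Result expressed as percent of control (POC). S(10) and S(1) scores are the fraction of kinases with POC below 10% and below 1%.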

[6] = biological target: Homeodomain-interacting protein kinase 3 (Homo sapiens) (UniProt Q9H422); test: Inhibition of human HIPK3 assessed as remaining enzyme activity at 1 uM by KINOMEscan assay; method in brief: as §3
[7] = biological target: Casein kinase I isoform alpha-like (Homo sapiens) (UniProt Q8N752); test: Inhibition of full-length human CSNK1A1L expressed in bacterial system assessed as remaining enzyme activity at 1 uM by KINOMEscan assay; method in brief: as §3
Chain of Casein kinase I isoform alpha-like (Homo sapiens) (Q8N752 whole entry, canonical isoform): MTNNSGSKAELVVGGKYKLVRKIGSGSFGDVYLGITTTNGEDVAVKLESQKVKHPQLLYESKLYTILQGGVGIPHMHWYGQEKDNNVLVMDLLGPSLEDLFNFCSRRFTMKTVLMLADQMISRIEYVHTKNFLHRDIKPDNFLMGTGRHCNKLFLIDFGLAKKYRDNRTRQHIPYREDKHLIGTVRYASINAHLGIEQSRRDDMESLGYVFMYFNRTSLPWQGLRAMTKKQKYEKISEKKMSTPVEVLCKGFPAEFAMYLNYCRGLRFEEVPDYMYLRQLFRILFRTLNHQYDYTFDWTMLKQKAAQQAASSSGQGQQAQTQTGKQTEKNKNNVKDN

[8] = biological target: Dual specificity protein kinase CLK1 (Homo sapiens) (UniProt P49759); test: Inhibition of human CLK1 assessed as remaining enzyme activity at 1 uM by KINOMEscan assay; method in brief: as §3
Chain of Dual specificity protein kinase CLK1 (Homo sapiens) (P49759 whole entry, looked up): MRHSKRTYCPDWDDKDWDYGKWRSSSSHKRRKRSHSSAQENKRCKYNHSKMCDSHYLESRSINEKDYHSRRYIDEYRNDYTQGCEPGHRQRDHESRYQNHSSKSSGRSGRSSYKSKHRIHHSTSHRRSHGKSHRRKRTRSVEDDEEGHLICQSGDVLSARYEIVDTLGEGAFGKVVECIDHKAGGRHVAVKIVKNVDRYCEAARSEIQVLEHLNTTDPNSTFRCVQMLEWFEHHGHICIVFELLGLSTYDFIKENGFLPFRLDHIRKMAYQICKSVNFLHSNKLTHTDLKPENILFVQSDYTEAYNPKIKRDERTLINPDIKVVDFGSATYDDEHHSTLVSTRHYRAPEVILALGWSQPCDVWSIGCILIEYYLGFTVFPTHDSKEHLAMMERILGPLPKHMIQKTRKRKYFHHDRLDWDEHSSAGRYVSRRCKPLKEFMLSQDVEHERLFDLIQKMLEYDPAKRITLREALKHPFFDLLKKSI

[9] = biological target: Dual specificity tyrosine-phosphorylation-regulated kinase 1B (Homo sapiens) (UniProt Q9Y463); test: Inhibition of human DYRK1B assessed as remaining enzyme activity at 1 uM by KINOMEscan assay; method in brief: as §3
Chain of Dual specificity tyrosine-phosphorylation-regulated kinase 1B (Homo sapiens) (Q9Y463 whole entry, looked up): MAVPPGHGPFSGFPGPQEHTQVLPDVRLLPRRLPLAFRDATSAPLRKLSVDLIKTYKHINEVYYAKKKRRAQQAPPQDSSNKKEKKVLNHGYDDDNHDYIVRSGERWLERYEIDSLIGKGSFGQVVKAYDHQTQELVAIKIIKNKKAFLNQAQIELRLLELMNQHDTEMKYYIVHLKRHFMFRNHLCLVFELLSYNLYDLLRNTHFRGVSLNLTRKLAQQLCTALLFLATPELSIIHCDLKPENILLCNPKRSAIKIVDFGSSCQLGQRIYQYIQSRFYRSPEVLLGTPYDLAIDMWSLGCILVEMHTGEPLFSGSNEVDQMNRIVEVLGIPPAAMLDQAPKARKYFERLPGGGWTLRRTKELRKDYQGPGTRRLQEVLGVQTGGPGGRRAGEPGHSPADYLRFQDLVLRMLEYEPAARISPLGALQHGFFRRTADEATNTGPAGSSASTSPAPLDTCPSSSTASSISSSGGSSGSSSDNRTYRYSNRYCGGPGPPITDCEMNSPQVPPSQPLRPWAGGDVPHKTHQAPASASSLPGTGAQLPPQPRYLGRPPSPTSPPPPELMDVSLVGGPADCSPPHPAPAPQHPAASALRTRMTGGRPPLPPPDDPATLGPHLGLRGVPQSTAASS

[10] = Clearance in Sprague-Dawley rat at 2 mg/kg, iv; assay type: ADME, organism-based; conditions: in vivo; method in brief: as §2
[11] = Antitumor activity against human KMS-12-BM cells xenografted in SCID-beige mouse at 100 mg/kg, po qd relative to vehicle control; assay type: functional; conditions: read-out: TGI
Method in brief: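 Mouse KMS-12-BM xenograft efficacy study running 16 days. Oral dosing once daily at 10, 25, 50 or 100 mg/kg. Tumor volume compared with vehicle-treated controls.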

[12] = Apparent permeability in pig LLC-PK1 cells at 5 uM; assay type: ADME, cell-based, Sus scrofa
[13] = biological target: T1, Serine/threonine-protein kinase pim-1 (Homo sapiens, UniProt P11309); test: Inhibition of human full-length Pim1 expressed in Escherichia coli assessed as phosphorylation of biotinylated BAD peptide at Ser-112 preincubated for 30 mins followed by substrate addition measured after 1 hr by HTRF assay
[14] = biological target: Myosin light chain kinase family member 4 (Homo sapiens) (UniProt Q86YV6); test: Inhibition of human MYLK4 assessed as remaining enzyme activity at 1 uM by KINOMEscan assay; method in brief: as §3
Chain of Myosin light chain kinase family member 4 (Homo sapiens) (Q86YV6 whole entry, canonical isoform): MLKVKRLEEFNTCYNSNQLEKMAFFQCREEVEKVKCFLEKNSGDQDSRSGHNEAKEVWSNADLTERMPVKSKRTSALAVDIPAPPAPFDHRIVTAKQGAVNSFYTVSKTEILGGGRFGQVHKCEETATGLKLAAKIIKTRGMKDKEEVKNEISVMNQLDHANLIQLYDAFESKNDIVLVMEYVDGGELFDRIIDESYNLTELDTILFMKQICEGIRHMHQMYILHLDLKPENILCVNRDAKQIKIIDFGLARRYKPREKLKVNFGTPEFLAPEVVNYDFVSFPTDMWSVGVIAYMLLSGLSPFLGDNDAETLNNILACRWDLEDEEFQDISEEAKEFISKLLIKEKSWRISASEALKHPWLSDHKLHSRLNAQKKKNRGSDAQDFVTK

[15] = biological target: Casein kinase I isoform epsilon (Homo sapiens) (UniProt P49674); test: Inhibition of full-length human CSNK1E expressed in bacterial system assessed as remaining enzyme activity at 1 uM by KINOMEscan assay; method in brief: as §3
Chain of Casein kinase I isoform epsilon (Homo sapiens) (P49674 whole entry, looked up, canonical isoform): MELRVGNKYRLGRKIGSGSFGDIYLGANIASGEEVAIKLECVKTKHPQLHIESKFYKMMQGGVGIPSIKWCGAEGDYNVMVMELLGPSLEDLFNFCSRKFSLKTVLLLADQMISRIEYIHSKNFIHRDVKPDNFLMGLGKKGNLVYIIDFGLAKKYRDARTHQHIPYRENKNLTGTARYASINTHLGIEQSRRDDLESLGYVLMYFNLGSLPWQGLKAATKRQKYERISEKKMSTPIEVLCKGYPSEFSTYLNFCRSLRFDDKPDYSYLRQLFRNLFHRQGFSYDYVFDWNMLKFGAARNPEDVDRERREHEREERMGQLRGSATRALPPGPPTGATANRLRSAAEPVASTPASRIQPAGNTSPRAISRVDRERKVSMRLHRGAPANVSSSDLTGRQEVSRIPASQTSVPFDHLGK

Rattus norvegicus = test: Clearance in Sprague-Dawley rat at 2 mg/kg, iv relative to hepatic blood flow; assay type: ADME, organism-based, Liver; conditions: in vivo; method in brief: as §2
[16] = biological target: Casein kinase II subunit alpha (Homo sapiens) (UniProt P68400); test: Inhibition of full-length human CSNK2A1 expressed in mammalian system assessed as remaining enzyme activity at 1 uM by KINOMEscan assay; method in brief: as §3
Chain of Casein kinase II subunit alpha (Homo sapiens) (P68400 whole entry, looked up): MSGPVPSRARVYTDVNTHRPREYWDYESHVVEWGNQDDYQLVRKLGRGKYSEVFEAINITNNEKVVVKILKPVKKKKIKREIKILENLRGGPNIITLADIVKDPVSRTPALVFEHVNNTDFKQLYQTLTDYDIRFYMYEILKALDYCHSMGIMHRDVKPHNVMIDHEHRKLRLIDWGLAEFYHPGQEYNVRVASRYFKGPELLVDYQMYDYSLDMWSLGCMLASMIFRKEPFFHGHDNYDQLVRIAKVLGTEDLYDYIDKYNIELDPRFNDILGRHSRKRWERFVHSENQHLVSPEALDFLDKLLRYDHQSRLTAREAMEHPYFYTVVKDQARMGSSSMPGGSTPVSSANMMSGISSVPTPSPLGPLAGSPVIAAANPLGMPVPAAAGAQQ

[17] = biological target: T2, Serine/threonine-protein kinase pim-2 (Homo sapiens, UniProt Q9P1W9); test: Inhibition of human full-length Pim2 expressed in Escherichia coli assessed as phosphorylation of biotinylated BAD peptide at Ser 112 preincubated for 30 mins followed by substrate addition measured after 1 hr by HTRF assay
Method in brief: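 Cell-free kinase assay using recombinant Pim-1 or Pim-2. Read-out is phosphorylation of a short BAD peptide sequence spanning Ser-112.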
Target sequence in this assay (Q9P1W9 whole entry): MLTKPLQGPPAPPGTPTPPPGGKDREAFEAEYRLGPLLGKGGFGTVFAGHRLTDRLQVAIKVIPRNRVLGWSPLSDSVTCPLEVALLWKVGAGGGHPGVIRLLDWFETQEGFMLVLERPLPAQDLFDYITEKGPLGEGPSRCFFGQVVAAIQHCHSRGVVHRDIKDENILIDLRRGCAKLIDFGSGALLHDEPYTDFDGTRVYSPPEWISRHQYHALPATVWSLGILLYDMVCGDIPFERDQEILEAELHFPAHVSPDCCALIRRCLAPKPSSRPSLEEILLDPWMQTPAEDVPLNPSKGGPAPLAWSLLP

[18] = biological target: Casein kinase I isoform delta (Homo sapiens) (UniProt P48730); test: Inhibition of full-length human CSNK1D expressed in bacterial system assessed as remaining enzyme activity at 1 uM by KINOMEscan assay; method in brief: as §3
Chain of Casein kinase I isoform delta (Homo sapiens) (P48730 whole entry, looked up, canonical isoform): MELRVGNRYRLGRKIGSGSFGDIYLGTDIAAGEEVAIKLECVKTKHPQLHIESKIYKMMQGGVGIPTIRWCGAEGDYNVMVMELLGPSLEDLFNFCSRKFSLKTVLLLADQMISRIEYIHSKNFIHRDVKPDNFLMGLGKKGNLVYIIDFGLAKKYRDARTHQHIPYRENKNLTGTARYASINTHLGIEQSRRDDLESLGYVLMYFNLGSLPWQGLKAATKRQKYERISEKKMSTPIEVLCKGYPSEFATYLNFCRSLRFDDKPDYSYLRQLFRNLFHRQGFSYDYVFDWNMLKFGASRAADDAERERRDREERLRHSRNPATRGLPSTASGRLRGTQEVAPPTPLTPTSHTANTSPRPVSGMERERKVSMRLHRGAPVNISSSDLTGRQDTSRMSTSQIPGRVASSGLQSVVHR

Mus musculus [19] = test: In vivo inhibition of Pim1/2-mediated BAD protein phosphorylation at Ser-112 in human KMS-12-BM cells xenografted in SCID-beige mouse assessed as pBAD level at 50 mg/kg, po administered as single dose measured after 6 hrs by meso scale discovery assay; assay type: functional; parameters: scale not given: the % may be the effect or the level left; method in brief: as §1
[20] = biological target: T1, Serine/threonine-protein kinase pim-1; test: Inhibition of human PIM1 assessed as remaining enzyme activity at 1 uM by KINOMEscan assay
Method in brief: (§4)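 Profiled at 1 μM compound across a scanMAX KINOMEscan panel of 392 nonmutant kinases. Activity is reported as percent-of-control (POC). Panel-wide S(10) and S(1) selectivity scores are the fraction of kinases with POC below 10% and below 1%.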

[21] = biological target: Mitogen-activated protein kinase 15 (Homo sapiens) (UniProt Q8TD08); test: Inhibition of human MAPK15 assessed as remaining enzyme activity at 1 uM by KINOMEscan assay; method in brief: as §3
Chain of Mitogen-activated protein kinase 15 (Homo sapiens) (Q8TD08 whole entry): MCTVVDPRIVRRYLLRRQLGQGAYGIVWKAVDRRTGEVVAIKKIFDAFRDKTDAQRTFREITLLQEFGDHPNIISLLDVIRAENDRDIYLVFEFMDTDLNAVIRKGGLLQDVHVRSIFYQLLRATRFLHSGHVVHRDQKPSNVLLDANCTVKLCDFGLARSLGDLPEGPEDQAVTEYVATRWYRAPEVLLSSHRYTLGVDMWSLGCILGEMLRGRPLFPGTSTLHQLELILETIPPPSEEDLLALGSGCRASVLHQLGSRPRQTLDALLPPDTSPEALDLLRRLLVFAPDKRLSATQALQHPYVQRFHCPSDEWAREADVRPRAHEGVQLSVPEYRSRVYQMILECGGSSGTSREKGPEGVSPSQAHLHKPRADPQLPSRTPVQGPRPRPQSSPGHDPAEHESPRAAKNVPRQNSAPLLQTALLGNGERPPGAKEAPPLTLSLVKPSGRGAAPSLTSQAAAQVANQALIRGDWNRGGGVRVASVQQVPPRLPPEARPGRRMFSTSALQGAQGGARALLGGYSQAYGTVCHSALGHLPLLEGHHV

[22] = biological target: T2, Serine/threonine-protein kinase pim-2; test: Inhibition of human PIM2 assessed as remaining enzyme activity at 1 uM by KINOMEscan assay; method in brief: as §4
Target sequence in this assay (Q9P1W9 whole entry, looked up): as the sequence (Q9P1W9 whole entry) above

Plasma = test: Free plasma concentration in SCID-beige mouse at 5 uM by LC/MS analysis; assay type: ADME, cell-free
[23] = biological target: Casein kinase I isoform gamma-2 (Homo sapiens) (UniProt P78368); test: Inhibition of full-length human CSNK1G2 expressed in bacterial system assessed as remaining enzyme activity at 1 uM by KINOMEscan assay; method in brief: as §3
Chain of Casein kinase I isoform gamma-2 (Homo sapiens) (P78368 whole entry, looked up, canonical isoform): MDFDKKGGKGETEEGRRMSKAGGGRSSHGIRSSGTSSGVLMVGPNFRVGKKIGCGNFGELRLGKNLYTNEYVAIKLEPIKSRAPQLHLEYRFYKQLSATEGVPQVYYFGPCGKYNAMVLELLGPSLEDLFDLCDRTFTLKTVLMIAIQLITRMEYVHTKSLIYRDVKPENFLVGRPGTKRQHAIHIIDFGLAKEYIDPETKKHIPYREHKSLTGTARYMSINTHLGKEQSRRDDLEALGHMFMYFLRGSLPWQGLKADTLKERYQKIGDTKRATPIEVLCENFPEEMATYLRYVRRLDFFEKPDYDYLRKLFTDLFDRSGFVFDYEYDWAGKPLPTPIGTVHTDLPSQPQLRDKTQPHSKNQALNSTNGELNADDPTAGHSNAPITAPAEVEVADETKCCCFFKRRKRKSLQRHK

[24] = biological target: Mitogen-activated protein kinase kinase kinase 19 (Homo sapiens) (UniProt Q56UN5); test: Inhibition of human YSK4 assessed as remaining enzyme activity at 1 uM by KINOMEscan assay; method in brief: as §3
Mus musculus [25] = test: In vivo inhibition of Pim1/2-mediated BAD protein phosphorylation at Ser-112 in human KMS-12-BM cells xenografted in SCID-beige mouse assessed as pBAD level at 25 mg/kg, po administered as single dose measured after 6 hrs by meso scale discovery assay; assay type: functional; parameters: scale not given: the % may be the effect or the level left; method in brief: as §1
[26] = Half life in Sprague-Dawley rat at 2 mg/kg, iv; assay type: ADME, organism-based; conditions: in vivo; method in brief: as §2
[27] = Equilibrium solubility of compound in PBS by HPLC analysis; assay type: physicochemical
[28] = Drug metabolism in rat liver microsomes assessed as compound turnover at 1 uM incubated for 30 mins; assay type: ADME; conditions: read-out: Drug metabolism

Vd [2]: 1.5 L/kg
fraction unbound at 5 µM [3]: 0.0084
Activity [5]: < 10%
Activity [6]: < 10%
Activity [7]: < 10%
Activity [8]: < 10%
Activity [9]: < 10%
clearance [10]: 7.83 mL/min/kg
Papp at 5 µM [12]: 29 ×10⁻⁶ cm/s
IC50 [13]: 0.3 nM
Activity [14]: < 10%
Activity [15]: < 10%
CL (Rattus norvegicus): 14%
Activity [16]: < 10%
IC50 [17]: 0.5 nM
Activity [18]: < 10%
Activity [20]: < 10%
Activity [22]: < 10%
Cp(f) (Plasma): 30 nM
Activity [23]: < 10%
Activity [24]: < 10%
half-life [26]: 4 h
solubility thermodynamic [27]: 40 µM (≈ 14.4 µg/mL)
metabolised at 0.5 h, 1 µM [28]: 39%
Structure (SMILES): Cc1nc2cccc3c2nc1N[C@H](C)/C=C\C[C@H]1CNC(=O)c2cc-3[nH]c21
Activity (Mus musculus [1]): 66%
Activity (Mus musculus [4]): Non-toxic
inhibition in vivo at 100 mg/kg [11]: 100%
Activity (Mus musculus [19]): 60%
Activity [21]: < 10%
Activity (Mus musculus [25]): 35%
